This is an account of results in ChEMBL document CHEMBL3784921, “Mimicking of Arginine by Functionalized N(ω)-Carbamoylated Arginine As a New Broadly Applicable Approach to Labeled Bioactive Peptides: High Affinity Angiotensin, Neuropeptide Y, Neuropeptide FF, and Neurotensin Receptor Ligands As Examples” (J Med Chem, 2016).

pEC50, pIC50, pKi: −log10 of the molar value. *1 amine or outer side, *2 acyl side, *3 side chain or, on linkers, in order; H or OH if unused. Where a SMILES comes first, the peptide text is derived from it. [ ]: non-standard residue; d: D form. X2 = NCCCCNC(=O)/N=C(\N)NCCC[C@H](N[*:1])C(=O)[*:2] A value given as a limit tells only on which side of the number the result lay.

Data set [1] deals with Neurotensin receptor type 1 (Homo sapiens, UniProt P30989). Description: Displacement of [3H]-{Nomega-[N-(4-propanoylaminobutyl)aminocarbonyl]}Arg-Arg-ProTyr-Ile-Leu-OH Tris(hydrotrifluoroacetate) from NTSR1 in human HT-29 cells after 2 hrs by liquid scintillation counting. Format: cell-based. On the technique in general: Displacement assays read how much labelled ligand stays bound in the presence of the test substance.
Neurotensin receptor type 1, sequence (P30989 whole entry): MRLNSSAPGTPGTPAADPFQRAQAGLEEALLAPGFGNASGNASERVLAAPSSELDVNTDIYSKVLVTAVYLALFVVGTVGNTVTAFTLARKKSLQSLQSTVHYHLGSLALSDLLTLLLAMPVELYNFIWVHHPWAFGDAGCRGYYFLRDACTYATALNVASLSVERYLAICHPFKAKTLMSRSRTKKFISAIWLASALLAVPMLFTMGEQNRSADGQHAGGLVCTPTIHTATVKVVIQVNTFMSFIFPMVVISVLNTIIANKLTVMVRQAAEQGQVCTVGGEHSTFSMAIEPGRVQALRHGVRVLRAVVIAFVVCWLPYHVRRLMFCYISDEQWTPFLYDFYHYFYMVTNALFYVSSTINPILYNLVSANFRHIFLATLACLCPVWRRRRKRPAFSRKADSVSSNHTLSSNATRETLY

Data set [2] can be described thus: Chemical stability of compound at 120 uM at pH 7 at 21 degC after 24 to 48 hrs by reversed-phase HPLC analysis. Format: physicochemical. The conditions noted are these: buffer, pH 7, 120 µM. Summed up:
(§1)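 Peptide incubated in phosphate buffer (PBS), pH 7.0, 21 °C, for 24 or 48 h. Remaining intact peptide assessed by reversed-phase HPLC chromatograms.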

Data set [3] is described as follows: Chemical stability of compound at 150 uM at pH 7 at 21 degC after 24 to 48 hrs by reversed-phase HPLC analysis. The note with it: buffer, pH 7, 150 µM. It counts as physicochemical. The procedure, abridged: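 Peptide incubated in phosphate buffer (PBS), pH 7.0, 21 °C, for 24 or 48 h. Remaining intact peptide assessed from reversed-phase HPLC chromatograms.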

The nature of data set [4]: Drug degradation in human HT-29 cells at 50 uM after 2 hrs by reversed-phase HPLC analysis. It counts as ADME, cell-based. The conditions noted are these: read-out: Drug degradation. The procedure, abridged: (§2)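 Stability tested under binding-assay conditions for up to 6 h: AT1 ligands with CHO-hAT1 cells and NTSR1 ligands with HT-29 cells. Samples analysed by reversed-phase HPLC chromatography.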

Data set [5] can be described thus: Drug degradation in CHO cells expressing human AT1 receptor at 50 uM after 2 hrs by reversed-phase HPLC analysis. Format: ADME, cell-based, Cricetulus griseus. The note with it: chinese hamster, read-out: Drug degradation. The procedure, abridged:
as §2

The target of data set [6] is T1, Type-1 angiotensin II receptor (Homo sapiens, UniProt P30556).
T1 sequence (P30556 whole entry): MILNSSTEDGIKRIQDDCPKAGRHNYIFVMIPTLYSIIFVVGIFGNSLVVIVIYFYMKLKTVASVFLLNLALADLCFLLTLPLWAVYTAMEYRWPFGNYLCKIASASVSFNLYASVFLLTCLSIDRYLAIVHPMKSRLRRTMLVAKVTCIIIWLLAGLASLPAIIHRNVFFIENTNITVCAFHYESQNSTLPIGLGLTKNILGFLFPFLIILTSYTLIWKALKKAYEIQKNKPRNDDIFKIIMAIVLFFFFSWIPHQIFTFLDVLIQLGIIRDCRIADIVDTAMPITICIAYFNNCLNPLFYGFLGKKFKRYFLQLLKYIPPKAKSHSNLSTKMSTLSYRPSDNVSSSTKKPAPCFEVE
Description: Agonist activity at human AT1 receptor transfected in CHO cells co-expressing Galpha16-mtAEQ assessed as induction of intracellular Ca2+ mobilization by bioluminescence assay. It counts as functional, cell-based. Background: A change in cytosolic calcium serves as a functional read-out for many receptors and channels.

For data set [7], the target named is T1, Type-1 angiotensin II receptor. Description: Displacement of [3H]-Asp-{Nomega-[N-(4-propanoylaminobutyl)aminocarbonyl]}Arg-ValTyr-Ile-His-Pro-Phe-OH Tris(hydrotrifluoroacetate) from human AT1 receptor transfected in CHO cells co-expressing Galpha16-mtAEQ after 2 hrs by liquid scintillation counting. It counts as cell-based.
Data set [8] can be described thus: Chemical stability of compound at 200 uM at pH 7 at 21 degC after 24 to 48 hrs by reversed-phase HPLC analysis. The conditions noted are these: buffer, pH 7, 200 µM. Format: physicochemical. Summed up:
as §1

On to `COc1cccc(OC)c1-c1cc(C(=O)NC2(C(=O)O)C3CC4CC(C3)CC2C4)nn1-c1ccc(C(=O)N(C)CCCN(C)C)cc1C(C)C` (configuration not stated), for which, in data set [1], the pIC50 – broadly, the IC50 on a negative log10 scale, so that one unit is a factor of ten – was 8.50 and the pKi (as a rule, −log10 of the Ki, conventionally taken in molar units) was 8.96.

With `CC[C@H](C)[C@H](NC(=O)[C@H](Cc1ccc(O)cc1)NC(=O)[C@@H](NC(=O)[C@H](CCCN/C(N)=N/C(=O)NCCCCNC(=O)CCCCC[n+]1cc(S(=O)(=O)[O-])ccc1/C=C/c1cc2ccc(N(CC)CC)cc2oc1=O)NC(=O)[C@@H](N)CC(=O)O)C(C)C)C(=O)N[C@@H](Cc1cnc[nH]1)C(=O)N1CCC[C@H]1C(=O)N[C@@H](Cc1ccccc1)C(=O)O.O=C(O)C(F)(F)F.O=C(O)C(F)(F)F.O=C(O)C(F)(F)F`, the Stability entry in data set [2] was “Stable”. Regarding `CC[C@H](C)[C@H](NC(=O)[C@H](Cc1ccc(O)cc1)NC(=O)[C@@H]1CCCN1C(=O)[C@H](CCCNC(=N)N)NC(=O)[C@@H](N)CCCN/C(N)=N/C(=O)NCCCCNC(=O)CCCCC[n+]1cc(S(=O)(=O)[O-])ccc1/C=C/c1cc2ccc(N(CC)CC)cc2oc1=O)C(=O)N[C@@H](CC(C)C)C(=O)O.O=C(O)C(F)(F)F.O=C(O)C(F)(F)F.O=C(O)C(F)(F)F`, the Stability result in data set [3] is recorded as “Stable”.

Regarding `CCC(=O)NCCOCCOCCNC(=O)/N=C(\N)NCCC[C@H](N)C(=O)N[C@@H](CCCNC(=N)N)C(=O)N1CCC[C@H]1C(=O)N[C@@H](Cc1ccc(O)cc1)C(=O)N[C@H](C(=O)N[C@@H](CC(C)C)C(=O)O)[C@@H](C)CC`, the metabolised at 2 h, 50 µM in data set [4] is under 5.5%. Take `CCC(=O)NCCOCCOCCNC(=O)/N=C(\N)NCCC[C@H](NC(=O)[C@@H](N)CC(=O)O)C(=O)N[C@H](C(=O)N[C@@H](Cc1ccc(O)cc1)C(=O)N[C@H](C(=O)N[C@@H](Cc1cnc[nH]1)C(=O)N1CCC[C@H]1C(=O)N[C@@H](Cc1ccccc1)C(=O)O)[C@@H](C)CC)C(C)C`: in data set [5], the metabolised at 2 h, 50 µM is under 5.5%. As for `CC[C@H](C)[C@H](NC(=O)[C@H](Cc1ccc(O)cc1)NC(=O)[C@@H]1CCCN1C(=O)[C@H](CCCNC(=N)N)NC(=O)[C@@H](N)CCCNC(=N)N)C(=O)N[C@@H](CC(C)C)C(=O)O`, the metabolised at 2 h, 50 µM in data set [4] was under 5.5%. As for `CC[C@H](C)[C@H](NC(=O)[C@H](Cc1ccc(O)cc1)NC(=O)[C@@H](NC(=O)[C@H](CCCN/C(N)=N/C(=O)NCCCCNC(=O)CCCCCN1\C(=C/C=C/C=C/C2=[N+](C)c3ccccc3C2(C)C)C(C)(C)c2ccccc21)NC(=O)[C@@H](N)CC(=O)O)C(C)C)C(=O)N[C@@H](Cc1cnc[nH]1)C(=O)N1CCC[C@H]1C(=O)N[C@@H](Cc1ccccc1)C(=O)O.O=C(O)C(F)(F)F.O=C(O)C(F)(F)F.O=C(O)C(F)(F)F.O=C(O)C(F)(F)F.[Br-]`, in data set [2], the Stability entry is given as “Stable”. Consider `CC[C@H](C)[C@H](NC(=O)[C@H](Cc1ccc(O)cc1)NC(=O)[C@@H](NC(=O)[C@H](CCCN/C(N)=N/C(=O)NCCCCN)NC(=O)[C@@H](N)CC(=O)O)C(C)C)C(=O)N[C@@H](Cc1cnc[nH]1)C(=O)N1CCC[C@H]1C(=O)N[C@@H](Cc1ccccc1)C(=O)O.O=C(O)C(F)(F)F.O=C(O)C(F)(F)F.O=C(O)C(F)(F)F.O=C(O)C(F)(F)F` (H-D[X2]VYIHPF-OH), for which, in data set [6], the pEC50 (in general, the EC50 on a negative log10 scale, so that one unit is a factor of ten) is 8.85. In data set [7], this molecule had a pIC50 of 8.21 and a pKi of 8.68. The Stability entry in data set [8] was “Stable”.
